Consider two molecules from ChEMBL document CHEMBL4477177, “Antituberculosis Activity of a Naturally Occurring Flavonoid, Isorhamnetin” (J Nat Prod, 2016).

By MIC is commonly meant the smallest concentration in the dilution series that meets the test's criterion for growth inhibition. A higher MIC goes with a need for much substance. In general, MIC90 refers to an inhibitory concentration at the 90% level, which refers to growth in some studies and to a panel of isolates in others. Low values mean greater potency, high ones weaker potency. Broadly, the logP is a log measure of how a compound divides between an organic and an aqueous phase.

SMILES strings stand for the structures. Converted amounts (≈) assume the structure as drawn.

For series [1], the system named is Mycobacterium tuberculosis. The experiment in a line: Antitubercular activity against Mycobacterium tuberculosis H37Rv ATCC 27294 incubated for 7 days by resazurin assay. The settings on record: H37Rv ATCC 27294, 168 h. Format: functional. A general note: Resazurin is reduced to fluorescent resorufin, in cell work by metabolically active cells.
Series [2] concerns Mycobacterium tuberculosis. As to the kind of experiment: Antitubercular activity against MDR Mycobacterium tuberculosis M22 incubated for 1 to 9 days by inverted microscopic analysis. Format: functional. In outline: (§1)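 Bacteria immobilised in 0.5% agarose within microfluidic channels of a 96-well chip. Compound (0–632 μM; rifampicin 0–19.4 μM) supplied in Middlebrook 7H9 with 10% OADC and allowed to diffuse in. Incubated at 37 °C; channel boundary imaged by inverted microscopy (40×) at 1, 3, 5, 7 and 9 days. MIC90 taken as lowest concentration giving 90% growth inhibition. Triplicate.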

Series [3] concerns the target MAP kinase p38 (Homo sapiens) (UniProt O15264+Q15759+Q16539+P53778). The experiment in a line: Binding affinity to human C-terminally His-tagged p38 expressed in Escherichia coli BL21 by fluorescence quenching based spectrofluorometric analysis. In outline: (§2)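 C-terminally His6-tagged ERK1 or p38 MAPK expressed in E. coli and purified. Protein at 10 μM in 50 mM sodium phosphate, 100 mM NaCl, pH 8.0, titrated with ligand to 1:10 protein:ligand. Excitation 290 nm, emission 290–500 nm. Binding constant K derived from fluorescence quenching.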

Series [4] has as its system Mycobacterium tuberculosis. The experiment in a line: Antitubercular activity against MDR Mycobacterium tuberculosis X23 incubated for 1 to 9 days by inverted microscopic analysis. Format: functional.
Series [5] deals with Mycobacterium tuberculosis. The experiment in a line: Antitubercular activity against XDR Mycobacterium tuberculosis X24 incubated for 1 to 9 days by inverted microscopic analysis. Format: functional. The gist of the method:
as §1

Series [6] in a line: Lipophilicity, logP of the compound. Format: physicochemical. As to conditions: octanol/water.
Series [7] has as its system Mycobacterium tuberculosis. As to the kind of experiment: Antitubercular activity against Mycobacterium tuberculosis H37Rv P887 incubated for 1 to 9 days by inverted microscopic analysis. Format: functional. In outline:
as §1

Series [8] concerns Mycobacterium tuberculosis. The experiment in a line: Antitubercular activity against XDR Mycobacterium tuberculosis X59 incubated for 1 to 9 days by inverted microscopic analysis. Format: functional. In outline: as §1
Series [9] concerns the target Mitogen-activated protein kinase 3 (Homo sapiens) (UniProt P27361). As to the kind of experiment: Binding affinity to human ERK1 expressed in Escherichia coli BL21 by fluorescence quenching based spectrofluorometric analysis. The gist of the method:
as §2

Sequence of Mitogen-activated protein kinase 3 (Homo sapiens) (P27361 whole entry): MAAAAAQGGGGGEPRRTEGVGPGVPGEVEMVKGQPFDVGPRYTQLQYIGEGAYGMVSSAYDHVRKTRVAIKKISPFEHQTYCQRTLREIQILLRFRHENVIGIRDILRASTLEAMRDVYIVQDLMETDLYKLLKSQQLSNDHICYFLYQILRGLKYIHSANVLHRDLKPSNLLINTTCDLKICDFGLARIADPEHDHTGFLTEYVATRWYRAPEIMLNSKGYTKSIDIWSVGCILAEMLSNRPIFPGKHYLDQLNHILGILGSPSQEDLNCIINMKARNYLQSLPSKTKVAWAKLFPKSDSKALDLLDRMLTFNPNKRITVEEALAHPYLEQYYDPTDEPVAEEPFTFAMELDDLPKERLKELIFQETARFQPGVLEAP

In the case of `O=c1cc(-c2ccc(O)c(O)c2)oc2cc(O)cc(O)c12` [LUTEOLIN], the MIC in series [1] is 827 µM (≈ 237 µg/mL).
On to `COc1ccc(-c2oc3cc(O)cc(O)c3c(=O)c2O)cc1O` [TAMARIXETIN], for which the MIC90 in series [2] is 632 µM (≈ 200 µg/mL); in series [4] it was 632 µM (≈ 200 µg/mL); in series [5] it was greater than 632 µM; in series [7] it was 632 µM (≈ 200 µg/mL); in series [8] it was greater than 632 µM. For the same molecule, the K in [3] was 4.64 ×10⁴ /M; in series [9], 6.31 ×10⁴ /M. In addition, the logP in series [6] amounted to 1.86.
